Measurements as given in ChEMBL document CHEMBL1150378, “Synthesis and in vitro antiprotozoal activities of water-soluble, inexpensive 3,7-bis(dialkylamino)phenoxazin-5-ium derivatives” (J Med Chem, 2008).
pIC50: −log10 of the molar value.

How the values were obtained:
Plasmodium falciparum = test: Antiplasmodial activity against chloroquine and pyrimethamine-resistant Plasmodium falciparum K1; format: functional, organism-based
Summary of the method: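 Compounds were prepared as 10 mg/mL DMSO stocks, diluted in serum-free medium, then brought to test concentrations in complete medium without hypoxanthine. DMSO was at most 1% in the top-concentration wells. IC50 values come from two replicate experiments, with chloroquine as the reference standard. Rat L6 myoblast IC50 served for the selectivity index.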

[1] = Selectivity index, Ratio of IC50 for rat L6 cells to IC50 for Plasmodium falciparum K1; format: functional
Summary of the method: (§1)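 Selectivity index is the L6 myoblast cytotoxicity IC50 divided by the IC50 against the respective parasite. Both IC50 values come from two replicate experiments, with compounds diluted from 10 mg/mL DMSO stocks and final DMSO at most 1%.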

Trypanosoma cruzi = test: Antitrypanosomal activity against Trypanosoma cruzi Tulahuen C2C4; format: functional, organism-based
Summary of the method: (§2)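 Test compounds were made up as 10 mg/mL stocks in 100% DMSO, warmed or sonicated to dissolve, then diluted in serum-free medium and brought to working concentration in complete medium without hypoxanthine. DMSO was at most 1% in the top-concentration wells. IC50 was determined by previously described methods, with values from two replicate experiments. Reference drugs were chloroquine, melarsoprol, benznidazole, miltefosine and podophyllotoxin (L6).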

[2] = Selectivity index, Ratio of IC50 for rat L6 cells to IC50 for Trypanosoma cruzi Tulahuen C2C4; format: functional; summary of the method: as §1
[3] = tested on: Trypanosoma brucei rhodesiense; test: Antitrypanosomal activity against Trypanosoma brucei rhodesiense STIB900; format: functional, organism-based; summary of the method: as §2
[4] = Selectivity index, Ratio of IC50 for rat L6 cells to IC50 for Trypanosoma brucei rhodesiense STIB900; format: functional; summary of the method: as §1
Leishmania donovani = test: Antileishmanial activity against Leishmania donovani MHOM-ET-67/L82 axenic amastigotes; format: functional, organism-based; summary of the method: as §2
[5] = Selectivity index, Ratio of IC50 for rat L6 cells to IC50 for Leishmania donovani MHOM-ET-67/L82 axenic amastigotes; format: functional; summary of the method: as §1
L6 = test: Cytotoxicity against rat L6 cells; format: cell-based; summary of the method: as §2

SMILES	pIC50 (Plasmodium falciparum)	Ratio IC50 [1]	pIC50 (Trypanosoma cruzi)	Ratio IC50 [2]	pIC50 [3]	Ratio IC50 [4]	pIC50 (Leishmania donovani)	Ratio IC50 [5]	pIC50 (L6)
[Cl-].c1cc2nc3ccc(N4CCCC4)cc3[o+]c2cc1N1CCCC1	8.52	1400	6.92	32.6	6.80	24.6	7.43	107.7	5.41
[Cl-].c1cc2nc3ccc(N4CCCCC4)cc3[o+]c2cc1N1CCCCC1	8.30	1050	7.09	67.7	6.81	35.6	5.94	4.8	5.26
COc1cc([C@@H]2c3cc4c(cc3[C@H](O)[C@H]3COC(=O)[C@H]23)OCO4)cc(OC)c1OC [PODOFILOX]									7.70
CN(C)c1ccc2nc3ccc(N4CCCCC4)cc3[o+]c2c1.[Cl-]	8.52	7740	6.76	129	6.07	26.7	5.78	13.6	4.65
CCCCCCN(CCCCCC)c1ccc2nc3ccc(N4CCCCC4)cc3[o+]c2c1.[Cl-]	8.40	48	7.68	9.6	7.85	13.7	7.85	13.7	6.70
CCCN(CCC)c1ccc2nc3ccc(N4CCCC4)cc3[o+]c2c1.[Cl-]	8.52	355	7.44	25.4	7.80	59.2	7.80	59.2	6.04
CCCCCCCCCCCCCCCCOP(=O)([O-])OCC[N+](C)(C)C [MILTEFOSINE]							6.55		
CCN(CC)c1ccc2nc3ccc(N4CCCCC4)cc3[o+]c2c1.[Cl-]	8.52	2390	7.32	132.8	6.61	26.3	5.84	4.5	5.19
CCN(CC)c1ccc2nc3ccc(N4CCSCC4)cc3[o+]c2c1.[Cl-]	8.10	2822	6.81	141.1	5.79	13.5	6.00	21.6	4.66
[Cl-].c1cc2nc3ccc(N4CCOCC4)cc3[o+]c2cc1N1CCOCC1	6.37	66.5	5.15	4	5.06	3.3	5.29	5.5	4.54
CN(C)c1ccc2nc3ccc(N4CCCC4)cc3[o+]c2c1.[Cl-]	8.22	2166.5	6.59	51	7.04	144.4	5.77	7.7	4.88
CCCCN(CCCC)c1ccc2nc3ccc(N4CCCCC4)cc3[o+]c2c1.[Cl-]	8.15	12.3	7.24	1.5	6.57	0.3	8.70	37	7.05
CCCN(CCC)c1ccc2nc3ccc(N4CCOCC4)cc3[o+]c2c1.[Cl-]	8.30	3883	6.39	47.6	6.06	22.2	6.12	25.6	4.71
CCCN(CCC)c1ccc2nc3ccc(N4CCCCC4)cc3[o+]c2c1.[Cl-]	8.10	105.3	7.64	35.1	6.62	3.3	7.01	8.1	6.10
CN(C)c1ccc2nc3ccc(N4CCOCC4)cc3[o+]c2c1.[Cl-]	7.64	2153.9	5.30	9.8	5.59	19.2	5.98	47.2	4.30
CCN(CC)c1ccc2nc3ccc(N4CCCC4)cc3[o+]c2c1.[Cl-]	8.22	1390	7.25	139	6.77	46.3	6.18	11.9	5.11
O=C(Cn1ccnc1[N+](=O)[O-])NCc1ccccc1 [BENZNIDAZOLE]			6.06						
CCCCCN(CCCCC)c1ccc2nc3ccc(N4CCCCC4)cc3[o+]c2c1.[Cl-]	8.70	63	7.82	9	7.66	6.3	8.70	63	6.85
CCCN(CCC)c1ccc2nc3ccc(N(CCC)CCC)cc3[o+]c2c1.[Cl-]	8.70	165	7.77	23.6	7.64	17.4	8.70	165	6.40
CCN(CC)c1ccc2nc3ccc(N(CC)CC)cc3[o+]c2c1.[Cl-]	8.52	2410	7.44	185.4	6.64	29.4	6.67	31.3	5.17
CCCN(CCC)c1ccc2nc3ccc(N4CCSCC4)cc3[o+]c2c1.[Cl-]	8.15	976.7	6.79	43.1	5.82	4.6	5.93	6	5.15
CN(C)c1ccc2nc3ccc(N4CCSCC4)cc3[o+]c2c1.[Cl-]	8.22	4022.5	6.22	36.6	5.26	4.1	4.84	1.5	4.65
CCN(CC)c1ccc2nc3ccc(N4CCOCC4)cc3[o+]c2c1.[Cl-]	7.54	1363.6	5.53	13.6	5.39	9.9	4.79	2.5	4.40
